Usually inhibition stands for the percentage by which the read-out fell short of the control. A higher inhibition goes with a response far below the control.

Activity calls are given as the source filed them. The calls are words filed in the database; no cut-off is given here.

This note sets out measurements from ChEMBL document CHEMBL1140013, “The 1,4-naphthoquinone scaffold in the design of cysteine protease inhibitors” (Bioorg Med Chem, 2007).

Experiment [1] addresses Pancreatic elastase (Sus scrofa) (UniProt P08419+P00772). As to the kind of experiment: Inhibition of pig pancreatic elastase. In kind it is protein assay. The gist of the method: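 Porcine pancreatic elastase (50 µM stock) was incubated with inhibitor (DMSO stock) in 0.1 M Hepes pH 7.2 for up to 2 h. Timed aliquots were assayed on Suc-Ala-Ala-Ala-4-nitroanilide, following absorbance at 390 nm for 50 s.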

Experiment [2] has as its target T1, Papain (Carica papaya) (UniProt P00784).
T1 sequence (whole entry): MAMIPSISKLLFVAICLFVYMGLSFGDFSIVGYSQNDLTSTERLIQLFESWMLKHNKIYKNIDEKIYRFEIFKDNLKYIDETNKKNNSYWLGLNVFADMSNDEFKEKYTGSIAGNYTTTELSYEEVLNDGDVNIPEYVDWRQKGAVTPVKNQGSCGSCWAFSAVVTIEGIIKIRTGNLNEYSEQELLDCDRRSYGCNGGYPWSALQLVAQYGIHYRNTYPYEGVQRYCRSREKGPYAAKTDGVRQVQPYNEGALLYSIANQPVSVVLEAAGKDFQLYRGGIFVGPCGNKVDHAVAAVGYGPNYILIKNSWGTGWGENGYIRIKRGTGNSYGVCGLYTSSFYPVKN
The experiment is described as follows: Inhibition of papain at 1.3 mM after 20 mins. Summed up: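 Papain was pre-incubated with inhibitor at 1.3 mM for 20 min. Residual activity on BAPA was read at 410 nm and reported as % inhibition.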

The next experiment has as its target Cathepsin B (Bos taurus) (UniProt P07688). The experiment is described as follows: Inhibition of bovine spleen cathepsin B. The gist of the method: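 Cathepsin B (10 U/mL) was activated 15 min at 25 °C in 20 mM sodium acetate pH 5.0 with 1.0 mM EDTA and 30 mM DTT. It was then pre-incubated with inhibitor (DMSO stock) in acetate/EDTA buffer (Kitz–Wilson method). Aliquots were assayed on Z-S-Lys-ONp with 2.0 mM DTT, following p-nitrophenol at 326 nm for 3 min at 25 °C. k_obs came from ln(v/v0) versus time, using 4–6 inhibitor concentrations.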

The target of experiment [3] is T1, Papain (Carica papaya). As to the kind of experiment: Inhibition of papain at 65 uM after 30 mins. Summed up: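 Papain activated 30 min at 25 °C in 50 mM potassium phosphate pH 7.0 with 2.5 mM EDTA and 2.0 mM DTT. Inhibitor in DMSO added to the enzyme in EDTA-only buffer, with control incubations run in parallel. Aliquots went into BAPA substrate in buffer with EDTA and DTT. p-Nitroaniline release read at 410 nm for 4 min at 25 °C.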

On to `CCOC(=O)[C@H](Cc1ccccc1)NC1=C(Cl)C(=O)c2ccccc2C1=O`, for which the result in experiment [1] was inactive.

As for `O=C1C(Cl)=C(Cl)C(=O)c2ccccc21`, the result in experiment [1] was inactive.

On to `CC1=CC(=O)c2c(C)ccc(C)c2C1=O`, for which the outcome in experiment [1] was inactive.

Take `CC(=O)Oc1cccc2c1C(=O)C=CC2=O`: the outcome in experiment [1] was inactive.

Take `CC1=CC(=O)c2ccccc2C1=O`: the result in experiment [1] was inactive.

For `CNC1=C(Br)C(=O)c2ccccc2C1=O`, the result in experiment [1] was inactive.

In the case of `CCOC(=O)[C@H](Cc1ccccc1)NC1=CC(=O)c2ccccc2C1=O`, in experiment [1], the outcome was inactive.

As for `CNC1=CC(=O)c2ccccc2C1=O`, the outcome in experiment [1] was inactive.

In the case of `O=C1C=C(Br)C(=O)c2ccccc21`, the result in experiment [1] was inactive.

Take `O=C1C=C(O)C(=O)c2ccccc21`: the inhibition on Papain (Carica papaya) [2] worked out at 82%. In experiment [1], the result was inactive.

Take `CCOC(=O)CNC1=CC(=O)c2ccccc2C1=O`: the Kinact at Cathepsin B (Bos taurus) was found to be 14 µM. Moreover, the outcome in experiment [1] was inactive.

Take `CC(C)CCNC(=O)[C@H](CC(C)C)NC1=CC(=O)c2ccccc2C1=O`: the result in experiment [1] was inactive.

Regarding `CCOC(=O)CNC1=C(Br)C(=O)c2ccccc2C1=O`, the Kinact on Cathepsin B (Bos taurus) came to 55.9 µM. The outcome in experiment [1] was inactive.

In the case of `CCOC(=O)[C@H](Cc1ccccc1)NC1=C(Br)C(=O)c2ccccc2C1=O`, in experiment [1], the result was inactive.

`O=C1C=CC(=O)c2c(O)cccc21` registered an inhibition at Papain (Carica papaya) [3] of 60.4%. The outcome in experiment [1] was inactive.

On to `CCOC(=O)CNC1=C(Cl)C(=O)c2ccccc2C1=O`, for which the result in experiment [1] was inactive.

`O=C1C(Cl)=C(N2CCOCC2)C(=O)c2ccccc21`: in experiment [1], the result was inactive.

Consider `O=C1C=CC(=O)c2ccccc21`, for which the inhibition at Papain (Carica papaya) [3] worked out at 49.5%. Moreover, the result in experiment [1] was inactive.

As to `CCOC1=CC(=O)c2ccccc2C1=O`, the Kinact at Cathepsin B (Bos taurus) is 797 µM. Further, the outcome in experiment [1] was inactive.
